Like-named read-outs stand apart in the source and are kept apart here.

As usually defined, the stoichiometry N is a count of units in the complex or per binding partner.

For one assay, the system named is FS6. Briefly: spectrophotometric kinetics, Lineweaver-Burk. In kind it is biochemical, metagenome. Particulars: pH 5.5, 25 °C, HAM poly-buffer. Put shortly:
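Purified metagenome-derived acid phosphatase (imidazole-gradient eluted, dialysed into MES/HEPES/acetate buffer with 150 mM NaCl) at 0.1-1 µM in 0.1 mL HAM poly-buffer (40 mM HEPES, 40 mM acetic acid, 40 mM MES). […] at 0 to 0.22 mM; hydrolysis followed spectrophotometrically. Vmax and Km derived from Michaelis–Menten analysis and Lineweaver–Burk double-reciprocal plots.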

Assay [1] addresses FS6 acid phosphatase (class C acid phosphatase, histidine-tagged recombinant FS6). Briefly: AUC.

With `Nc1ncnc2c1ncn2[C@@H]1O[C@H](COP(=O)(O)O)[C@@H](O)[C@H]1O` [adenosine 5'-monophosphate], the Km in the assay on FS6 (read-out: AMP-5’ / Km) came out at 180 ± 70 µM.

Regarding `Nc1nc2c(ncn2[C@@H]2O[C@H](COP(=O)(O)O)[C@@H](O)[C@H]2O)c(=O)[nH]1` [guanosine 5'-monophosphate], the Km with FS6 (read-out: GMP-5’ / Km) is 220 ± 20 µM.

Consider `O=[N+]([O-])c1ccc(OP(=O)(O)O)cc1` [p-nitrophenyl phosphate], for which the Km in the assay with FS6 (read-out: pNPP / Km) came to 40 ± 10 µM.

Turning to `O=c1ccn([C@@H]2O[C@H](COP(=O)(O)O)[C@@H](O)[C@H]2O)c(=O)[nH]1` [uridine 5'-monophosphate], in the assay with FS6 (read-out: UMP-5’ / Km), the Km stood at 180 ± 130 µM.

Turning to “FS6 acid phosphatase (class C acid phosphatase, histidine-tagged recombinant FS6) (enzyme)”, the stoichiometry N in assay [1] was found to be 10.

(Values after article PMC11001196 (Microbial Biotechnology, 2024).)
